# Reference: publication PMC2650427 (Bioconjugate chemistry, 2008)
# Like-named read-outs stand apart in the source and are kept apart here. Marks after values point to notes of the source that are not given here.
# How the values were obtained:
# Relaxivity = format: physicochemical; conditions: 100 mM phosphate buffer, pH 7.4, ambient temperature (~25 °C); saturation recovery; assessed in duplicate
# [1] = cited from earlier work
# [2] = calculated at 25 °C; cited from earlier work
# [3] = Determination of τm by 17O transverse relaxation rate measurements; format: physicochemical; conditions: variable temperature 17O NMR at 54 MHz, 15–20 mM, pH 7.40; calculated at 25 °C
# NIH/3T3 cells = assay: MR imaging and T1 analysis of labelled cells; format: cell-based; conditions: 1.0 mM, 4 h, washes at 1 hour intervals, T1-weighted, 14.1 T
# [4] = In vitro cleavage by disulfide exchange with GSH; format: physicochemical; conditions: 1.0 mM in DPBS, 37 °C, 4 h; GSH at 4 times the contrast agent; HPLC-MS ion count
# In short: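 Disulfide-linked Gd(III)-DTPA–octaarginine test compound was incubated with increasing GSH (0.25 to 4 equivalents) in 1.0 mM DPBS. Start times were staggered so each sample had 4 h at 37 °C before LC-MS. Separation used a C18 column (4.6 × 250 mm, 5 µm) at 1.0 mL/min with a water/MeCN gradient of 0–60% MeCN over 40 min. Total ion counts of the GSH-exchange product and of the starting material were compared.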
molecule,measurement,setting,value
O=C([O-])CN1CCN(CC(=O)[O-])CCN(CC(=O)O)CCN(CC(=O)[O-])CC1.[Gd+3] [Gd(III)-DOTA],"Relaxivity, 600 MHz (14.1 T)",Relaxivity,2.12 mM⁻¹ s⁻¹
same,q (number of bound water molecules),[1],1.2 ^d
same,τm (mean residence lifetime of coordinated water),[2],243 ^e ns
O=C([O-])CN(CCN(CC(=O)[O-])CC(=O)O)CCN(CC(=O)[O-])CC(=O)O.[Gd+3] [Gd(III)-DTPA],"Relaxivity, 600 MHz (14.1 T)",Relaxivity,2.09 mM⁻¹ s⁻¹
same,q (number of bound water molecules),[1],1.2 ^d
same,τm (mean residence lifetime of coordinated water),[2],303 ^e ns
Gd(III)-DOTA-SS-Arg8 [compound 3],"Relaxivity, 600 MHz (14.1 T)",Relaxivity,3.52 mM⁻¹ s⁻¹
same,τm (mean residence lifetime of coordinated water),[3],840 ns
same,MR image intensity after leaching,NIH/3T3 cells,little loss of signal intensity
Gd(III)-DTPA-SS-Arg8 [compound 4],"Relaxivity, 600 MHz (14.1 T)",Relaxivity,3.46 mM⁻¹ s⁻¹
same,τm (mean residence lifetime of coordinated water),[3],1327 ns
same,Completeness of disulfide cleavage at 4:1 GSH,[4],complete cleavage is not obtainable
same,MR image intensity after leaching,NIH/3T3 cells,little loss of signal intensity
